Bioassay records deposited in PubChem by Broad Institute.
Hits are enriched below; roughly 1.2% of the tested compounds scored in any of these assays.
ARNT-TACC3 inh = disruptors of ARNT/TACC3 protein interaction, primary screen, biochemical, AlphaScreen, single concentration; 390,000 compounds, 0.66% hits; inhibition, % at 9.99 µM; AlphaScreen His-ARNT PAS-B/GST-TACC3 binding, luminescence; TACC3 fragment carries E629A point mutation; Transforming acidic coiled-coil-containing protein 3 (Homo sapiens), Q9Y6A5; AID 623870, 2012;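 active means mean inhibition of replicates at least 50% and at least half of replicates each reaching 50%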;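 further: 0% = complete ARNT plus TACC3 wells and 100% = ARNT alone without TACC3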
CAL PDZ FP-1 = CAL PDZ peptide-binding inhibitors, primary screen, biochemical, fluorescence polarization, Cer-tagged CAL PDZ, HTS; Golgi-associated PDZ and coiled-coil motif-containing protein (Homo sapiens), Q9HD26; purified CAL PDZ, TMR-peptide fluorescence polarization, 1 h; inhibition, % at 20 µM; 330,000 compounds, 0.02% hits;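 active means highest replicate inhibition of at least 40%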;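 further: plate controls were DMSO neutral control wells for no effect and unlabeled competitor peptide control wells for full effect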
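Test system: tagged CAL PDZ domain / Buffer or medium: sodium phosphate/NaCl buffer pH 7.4 with TCEP, IgG, Thesit / Reagent: TMR-labelled reporter peptide T*-PRC34 bound in PDZ groove / Compound dosing: single point, 20 µM / Schedule: 1 h incubation at room temperature before polarization reading / Technique: fluorescence polarization (mP) / Benchmarks: unlabelled peptide, DMSO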
CAL PDZ FP-2 = untagged CAL PDZ binding inhibitors, primary screen, biochemical, fluorescence polarization, HTS; purified CAL PDZ, TMR-peptide fluorescence polarization, 1 h; 300,000 compounds, 0.92% hits; AID 602252, 2012; Golgi-associated PDZ and coiled-coil motif-containing protein (Homo sapiens), Q9HD26; inhibition, % at 24.9 µM;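 active means mean inhibition of at least 30% with at least half of replicates also reaching 30%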;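 further: 0% = DMSO neutral control and 100% = excess unlabeled competitor peptide PRC23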
* hit, by the source's call; · = no result shown; + = active, no number.

SMILES	ARNT-TACC3 inh	CAL PDZ FP-1	CAL PDZ FP-2
C[C@@H]1CN([C@H](C)CO)C(=O)c2cc(NC(=O)Nc3ccc(F)cc3)ccc2O[C@H]1CN(C)S(=O)(=O)c1ccc(F)cc1	-9	·	·
Cc1cccc(-n2nc(C)c3c2NC2=C(C(=O)CCC2)C3c2ccccn2)c1 (stereo not given)	3	·	79*
COc1ccc(S(=O)(=O)N2C[C@H](O)COC[C@@H]3O[C@@H](CC(=O)NCCN4CCCCC4)CC[C@H]32)cc1	-32	·	·
Cc1ccccc1C(=O)NN1CCOCC1	-35	0	82*
CCOC(=O)c1sc(NC(=O)Nc2ccc(Cl)cc2)nc1C	-3	0	52*
CC(C)NC(=O)Nc1ccc2c(c1)C(=O)N(C)[C@@H]1CC[C@@H](CC(=O)NC3CCCCC3)O[C@H]1CO2	-12	·	·
C[C@H](CO)N1C[C@H](C)[C@@H](CN(C)Cc2ccncc2)Oc2ccc(NC(=O)Cc3ccccc3)cc2CC1=O	16	·	·
Cc1[nH]n(-c2ccccc2)c(=O)c1/C=N/NC(=O)c1cccc([N+](=O)[O-])c1	31*	0	-4
Cc1nnc(Nc2ccc(F)cc2)c2ccccc12	26	-1	-16
CNC(=O)C[C@H]1CC[C@H]2[C@H](COc3ccc(NC(=O)c4ccc5c(c4)OCO5)cc3C(=O)N2C)O1	-3	·	·
CC(C)CSc1ncnc2c1oc1nc3c(cc12)COC(C)(C)C3	5	-3	·
S=c1[nH]nc(-c2ccccn2)n1/N=C/c1cccs1	59*	-1	·
COc1ccc(C(C)(C)C)cc1NC(=O)COC(=O)CN1C(=O)NC2(CCCCC2C)C1=O (stereo not given)	2	0	52*
C[C@@H]1CN([C@@H](C)CO)C(=O)Cc2cc(NS(=O)(=O)c3cccs3)ccc2O[C@H]1CN(C)C(=O)Nc1cccc2ccccc12	15	·	·
O=C(CCN1C(=O)/C(=C\c2ccccc2Cl)SC1=S)Nc1cccnc1	-8	-1	66*
O=C(Nc1cccnc1)c1cc(-c2ccc(Br)cc2)nc2ccccc12	0	0	68*
COc1ccc(CN2CCNC(=O)C2CC(=O)NC2CCCC2)cc1OC (stereo not given)	0	1	-3
COCCN(C(=O)C1CCC1)c1c(N)n(CC(C)C)c(=O)[nH]c1=O	-1	-1	-4
COc1ccc(-c2cc(C(=O)c3c(N)n(C)c(=O)n(C)c3=O)c3ccccc3n2)cc1	-7	-4	0
CC(CCC(=O)NN)C1CCC2C3CCC4CC(O)CCC4(C)C3CCC12C (stereo not given)	-7	-1	-3
O=C(Nc1ccsc1C(=O)O)c1ccc(Cl)cc1	+	-1	-6
C[C@@H](O)C#Cc1ccc2c(c1)O[C@H](CN(C)C(=O)c1ccccc1)[C@@H](C)CN([C@@H](C)CO)S2(=O)=O	-3	·	·
Cc1cccc(NC(=O)CCNC(=O)c2ccc(Br)cc2)c1	-3	-1	47*
CN1CCN(C(=O)[C@H]2[C@H](CO)[C@H]3Cn4c(ccc(C5=CCCC5)c4=O)[C@@H]2N3S(C)(=O)=O)CC1	0	·	·
COc1ccccc1NC(=O)CCC(=O)O	-4	-1	0
SMILES	ARNT-TACC3 inh	CAL PDZ FP-1	CAL PDZ FP-2
C[C@H]1CN([C@@H](C)CO)C(=O)c2cc(C#CCN(C)C)cnc2O[C@H]1CN(C)Cc1ccccc1F	4	·	·
O=C(NCC[C@@H]1CC[C@H](NS(=O)(=O)c2ccccc2F)[C@@H](CO)O1)c1ccc(F)cc1	5	·	·
c1ccc(-c2csc(Nc3nc(N4CCOCC4)nc(N4CCOCC4)n3)n2)cc1	3	0	49*
N#Cc1cccc2c1-c1ccccc1/C2=N/NC(N)=O	18	·	-1
O=C(C[C@@H]1C[C@H]2c3cc(NC(=O)NC4CCCCC4)ccc3O[C@H]2[C@@H](CO)O1)NCC1CC1	-10	·	·
C#CCOCCOCCOCCNc1nc(N2CCN(C(=O)[C@H]([C@@H](C)CC)n3cc([C@@H](N)CO)nn3)CC2)nc(N2CCN(C(=O)[C@H](Cc3ccc(O)cc3)n3cc([C@@H](N)CC(C)C)nn3)CC2)n1	9	-1	0
CC1=NN2C(=N)/C(=C\c3ccc(SCc4ccccc4)o3)C(=O)N=C2S1	6	-1	55*
CC(=O)N1CCN(c2ccccc2NC(=O)COc2ccccc2C)CC1	0	-1	·
CN1C(=S)SC(/[N+]([O-])=C\c2ccccc2)C1(C)C (stereo not given)	-1	-4	-5
CO[C@@H]1CN(C)C(=O)c2cc(NS(C)(=O)=O)ccc2OC[C@H](C)N(CC2CCOCC2)C[C@@H]1C	-8	·	·
Cc1ccc(NC(=O)c2cc(NC(=O)/C=C\C(=O)O)ccc2N2CCCCC2)cc1	-1	-3	-3
COc1cc(/C=N/NC(=O)CC#N)cc(Br)c1O	58*	0	0
O=C(Nc1ccc2c(c1)nc1n2CCN(Cc2ccccc2)C1)c1cccs1	43*	-3	0
C[C@@H]1CN([C@H](C)CO)C(=O)c2cc(NS(=O)(=O)c3cccs3)ccc2O[C@@H]1CN(C)C(=O)Nc1ccc(C(F)(F)F)cc1	-4	·	·
CCS(=O)(=O)c1ccc(OC)c(N=Nc2ccc(O)c3ncccc23)c1	35	-1	-5
CCCNC(=O)N(C)C[C@@H]1Oc2cc(C#CC(C)(C)O)ccc2S(=O)(=O)N([C@@H](C)CO)C[C@@H]1C	19	·	·
COc1ccc(-c2cnc3c(c2)C(=O)N([C@@H](C)CO)C[C@H](C)[C@H](CN(C)Cc2cccnc2)O3)cc1	-10	·	·
O=C(O)c1ccc(Cl)c(S(=O)(=O)NCC2CCCO2)c1 (stereo not given)	-1	-1	0
Cc1ccc(NC(=O)Cc2ccccc2)cc1S(=O)(=O)N1CCOCC1	-4	0	30*
CC(=O)Nc1ccc(NC(=O)c2ccc(C3SCC(=O)N3CCc3ccccc3)cc2)cc1 (stereo not given)	1	-2	-7
CC(=O)c1ccc(N2CCN(S(=O)(=O)c3c(C(=O)N4CCCCC4)c(C)n(C)c3C)CC2)cc1	4	-2	9
COc1cc(C(=O)N/N=C/c2ccccn2)cc(OC)c1OC	48*	-1	-1
COc1ccc(C(=O)NNC(=S)NC(=O)c2ccc(OC)cc2)cc1	0	-1	10
O=C(Cc1ccncc1)NCC[C@@H]1CC[C@H](NC(=O)C2CCCC2)[C@H](CO)O1	-6	·	·
CCOC(=O)C1=CN(Cc2ccco2)S(=O)(=O)N(CC)C1c1ccc(C(F)(F)F)cc1 (stereo not given)	0	0	79*
CC(C)S(=O)(=O)c1cnc(-c2ccccn2)nc1N	74*	-1	-2
COc1ccc(COC(=O)C2CC(=O)N(Cc3ccccc3)C2)cc1 (stereo not given)	-7	0	+
Cc1ccc(NC(=O)c2ccc(S(=O)(=O)N3CCC(C)CC3)cc2)nc1	-4	0	48*
CO[C@@H]1CN(C)C(=O)c2ccc(NC(=O)c3ccc(F)cc3)cc2OC[C@@H](C)N(C(=O)c2ccc(F)cc2)C[C@H]1C	-11	·	·
